Data reported in ChEMBL document CHEMBL1150942, “Anti-AIDS agents. 30. Anti-HIV activity of oleanolic acid, pomolic acid, and structurally related triterpenoids” (J Nat Prod, 1998).
In brackets after ≈: the same amount, converted by molar mass.

Experiments:
[1] = Therapeutic index, ratio of IC50 for human H9 cells to EC50 for HIV1 3B; type: cell-based; details: for selectivity ratio: H9 cells (cytotoxicity IC50) and HIV-1 3B (antiviral EC50)
In short: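 TI calculated as IC50 (Coulter counts of mock-infected cells after 4 days) divided by EC50 (day-4 supernatant p24 ELISA of infected cells). Both were read from the same 4-day plates.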

[2] = test system: Human immunodeficiency virus 1; assay: Inhibition of HIV-1 replication in acutely infected human H9 cells after 4 days; details: H9, 96 h
H9 cells (Homo sapiens) = assay: Cytotoxicity against human H9 cells after 4 days
[3] = test system: Human immunodeficiency virus 1; assay: Antiviral activity against HIV1 in human H9 cells after 4 days; details: h9, 96 h
[4] = Homo sapiens, H9, 96 h, read-out: IC50

Row | Compound | Ratio IC50/EC50 ([1]; h9) | EC50 [2] [µg/mL] | IC50 (H9 cells (Homo sapiens); [4]) [µg/mL] | selectivity ratio [1] | Activity [3] | IC50 (H9 cells (Homo sapiens); h9) [µg/mL]
1 | CC1(C)CC[C@]2(C(=O)[O-])CC[C@]3(C)C(=CC[C@@H]4[C@@]5(C)CC[C@H](O)C(C)(C)[C@@H]5CC[C@]43C)[C@@H]2C1.[K+] | 68.6 | 0.5 | 34.3 | – | – | –
2 | C[C@@H](CC(=O)O)CC(=O)O[C@H]1CC[C@]2(C)[C@H]3CC=C4[C@@H]5CC(C)(C)CC[C@]5(C(=O)O)CC[C@@]4(C)[C@]3(C)CC[C@H]2C1(C)C | – | 8.3 (≈ 14.2 µM) | 27.5 (≈ 47 µM) | 3.3 | – | –
3 | C[C@H]1[C@H](C)CC[C@]2(C(=O)O)CC[C@]3(C)C(=CC[C@@H]4[C@@]5(C)CC[C@H](O)C(C)(C)[C@@H]5CC[C@]43C)[C@H]12 [URSOLIC ACID] | – | 2 (≈ 4.38 µM) | 6.5 (≈ 14.2 µM) | 3.3 | – | –
4 | CC1(C)CC[C@]2(C(=O)O)CC[C@]3(C)C(=CC[C@@H]4[C@@]5(C)CC[C@H](OC(=O)C(C)(C)CC(=O)O)C(C)(C)[C@@H]5CC[C@]43C)[C@@H]2C1 | – | – | 9.7 (≈ 16.6 µM) | – | Not Active | –
5 | CC1(C)CC[C@]2(C(=O)O)CC[C@]3(C)C(=CC[C@@H]4[C@@]5(C)C[C@@H](O)[C@H](O)[C@@](C)(CO)[C@@H]5CC[C@]43C)[C@@H]2C1 (stereo in doubt; 3) [ARJUNOLIC ACID] | – | 15 (≈ 30.7 µM) | – | – | – | 36 (≈ 73.7 µM)
6 | CC1(C)CC[C@]2(C(=O)O)CC[C@]3(C)C(=CC[C@@H]4[C@@]5(C)CCC(=O)C(C)(C)[C@@H]5CC[C@]43C)[C@@H]2C1 [OLEANONIC ACID] | – | 0.11 (≈ 0.242 µM) | 0.8 (≈ 1.76 µM) | 7.3 | – | –
7 | CC1(C)CC[C@]2(C(=O)O)CC[C@]3(CO)C(=CC[C@@H]4[C@@]5(C)CC[C@H](O)C(C)(C)[C@@H]5CC[C@]43C)[C@@H]2C1 | – | 4.4 (≈ 9.31 µM) | 25 (≈ 52.9 µM) | 5.7 | – | –
8 | C[C@@H]1CC[C@]2(C(=O)O)CC[C@]3(C)C(=CC[C@@H]4[C@@]5(C)C[C@@H](O)[C@H](O)C(C)(C)[C@@H]5CC[C@]43C)[C@@H]2[C@]1(C)O [TOMENTIC ACID] | – | – | 15 (≈ 30.7 µM) | – | Not Active | –
9 | CC1(C)CC[C@]2(C(=O)O)CC[C@]3(C)C(=CC[C@@H]4[C@@]5(C)CC[C@H](OC(=O)CC6(CC(=O)O)CCCC6)C(C)(C)[C@@H]5CC[C@]43C)[C@@H]2C1 | – | – | 4.7 (≈ 7.52 µM) | 3.9 | – | –
10 | CC1(C)CC[C@]2(C(=O)O)CC[C@]3(C)C(=CC[C@@H]4[C@@]5(C)CC[C@H](OC(=O)CCC(=O)O)C(C)(C)[C@@H]5CC[C@]43C)[C@@H]2C1 [OLEANOLIC ACID 3-O-SUCCINATE] | – | 6.1 (≈ 11 µM) | 6.5 (≈ 11.7 µM) | 1.1 | – | –
11 | C[C@@H]1CC[C@]2(C(=O)O)CC[C@]3(C)C(=CC[C@@H]4[C@@]5(C)[C@H](O)[C@H](O)[C@H](O)C(C)(C)[C@@H]5CC[C@]43C)[C@@H]2[C@]1(C)O | – | – | > 20 | – | Not Active | –
12 | C[C@@H]1CC[C@]2(C(=O)O)CC[C@]3(C)C(=CC[C@@H]4[C@@]5(C)C[C@@H](O)[C@@H](O)C(C)(C)[C@@H]5CC[C@]43C)[C@@H]2[C@]1(C)O [EUSCAPHIC ACID] | – | – | 37.5 (≈ 76.7 µM) | – | Not Active | –
13 | CC(C)(CC(=O)O)CC(=O)O[C@H]1CC[C@]2(C)[C@H]3CC=C4[C@@H]5CC(C)(C)CC[C@]5(C(=O)O)CC[C@@]4(C)[C@]3(C)CC[C@H]2C1(C)C | – | – | 14.2 (≈ 23.7 µM) | 9.3 | – | –
14 | C[C@H]1[C@H](C)CC[C@]2(C(=O)O)CC[C@]3(C)C(=CC[C@@H]4[C@@]5(C)C[C@@H](O)[C@H](O)[C@@](C)(CO)[C@@H]5CC[C@]43C)[C@H]12 [ASIATIC ACID] | – | – | 9 (≈ 18.4 µM) | – | Not Active | –
15 | CC1(C)CC[C@]2(C(=O)O)CC[C@]3(C)C(=CC[C@@H]4[C@@]5(C)C[C@@H](O)[C@H](O)[C@@](C)(CO)[C@@H]5CC[C@]43C)[C@@H]2C1 (stereo in doubt; 2) [ARJUNOLIC ACID] | – | – | – | – | – | 8 (≈ 16.4 µM)
16 | CC1(C)CC[C@]2(C(=O)O)CC[C@]3(C)C(=CC[C@@H]4[C@@]5(C)CC[C@H](O)C(C)(C)[C@@H]5CC[C@]43C)[C@@H]2C1 [OLEANOLIC_ACID] | – | – | 21.8 (≈ 47.7 µM) | – | – | –
17 | C[C@H]1[C@H](C)CC[C@]2(C(=O)O)CC[C@]3(C)C(=CC[C@@H]4[C@@]5(C)C[C@@H](O)[C@H](O)C(C)(C)[C@@H]5CC[C@]43C)[C@H]12 [COROSOLIC ACID] | – | 4 (≈ 8.46 µM) | 8 (≈ 16.9 µM) | 2 | – | –
18 | C[C@@H]1CC[C@]2(C(=O)O)CC[C@]3(C)C(=CC[C@@H]4[C@@]5(C)[C@H](O)[C@@H](O)[C@@H](O)C(C)(C)[C@@H]5CC[C@]43C)[C@@H]2[C@]1(C)O | – | 35 (≈ 69.3 µM) | > 100 | > 2.9 | – | –
19 | C=C(C)[C@@H]1CC[C@]2(C(=O)O)CC[C@]3(C)[C@H](CC[C@@H]4[C@@]5(C)C[C@@H](O)[C@H](O)C(C)(C)[C@@H]5CC[C@]43C)[C@@H]12 [ALPHITOLIC ACID] | – | 20 (≈ 42.3 µM) | 4 (≈ 8.46 µM) | 0.25 | – | –
20 | C[C@@H]1CC[C@]2(C(=O)O)CC[C@]3(C)C(=CC[C@@H]4[C@@]5(C)CC(=O)[C@H](O)C(C)(C)[C@@H]5CC[C@]43C)[C@@H]2[C@]1(C)O | – | 20 (≈ 41.1 µM) | 40 (≈ 82.2 µM) | 2 | – | –
21 | C[C@@H]1CC[C@]2(C(=O)O)CC[C@]3(C)C(=CC[C@@H]4[C@@]5(C)[C@H](O)C(=O)[C@H](O)C(C)(C)[C@@H]5CC[C@]43C)[C@@H]2[C@]1(C)O | – | – | 40 (≈ 79.6 µM) | – | Not Active | –
22 | CC1(C)CC[C@]2(C(=O)O)CC[C@]3(C)C(=CC[C@@H]4[C@@]5(C)CC[C@H](OC(=O)CC(C)(C)C(=O)O)C(C)(C)[C@@H]5CC[C@]43C)[C@@H]2C1 | – | – | 11.2 (≈ 19.2 µM) | 22400 | – | –
23 | CC1(C)CC[C@]2(C(=O)O)CC[C@]3(C)C(=CC[C@@H]4[C@@]5(C)CC[C@H](OC(=O)COCC(=O)O)C(C)(C)[C@@H]5CC[C@]43C)[C@@H]2C1 | – | – | 22.1 (≈ 38.6 µM) | – | Not Active | –
24 | CC[C@@](C)(CC(=O)O)CC(=O)O[C@H]1CC[C@]2(C)[C@H]3CC=C4[C@@H]5CC(C)(C)CC[C@]5(C(=O)O)CC[C@@]4(C)[C@]3(C)CC[C@H]2C1(C)C | – | 1.1 (≈ 1.79 µM) | 4.4 (≈ 7.18 µM) | 4.1 | – | –
25 | CC1(C)CC[C@]2(C(=O)O)CC[C@]3(C)C(=CC[C@@H]4[C@@]5(C)CC[C@H](OC(=O)CCCC(=O)O)C(C)(C)[C@@H]5CC[C@]43C)[C@@H]2C1 | – | – | 14.6 (≈ 25.6 µM) | 2.1 | – | –
26 | C[C@@H]1CC[C@]2(C(=O)O)CC[C@]3(C)C(=CC[C@@H]4[C@@]5(C)CC[C@H](O)C(C)(C)[C@@H]5CC[C@]43C)[C@@H]2[C@]1(C)O [POMOLIC ACID] | – | 1.4 (≈ 2.96 µM) | 23.3 (≈ 49.3 µM) | 16.6 | – | –
